“Also recorded” adds a separate entry of the source.
Tests used:
[1] = target: FAM-Aβ42 (Homo sapiens, UniProt P05067); type: biochemical; conditions: for enhancement of CP-induced degradation of FAM-Aβ42 by anti-oxidants: compared with CP only group
[2] = Fluorescence spectra of FAM-Aβ42 during incubation in PBS; type: physicochemical; conditions: PBS buffer, 0 to 60 minutes, peptide alone
[3] = test system: SH-SY5Y cells; assay: ApopTag fluorescein in situ apoptosis detection assay with Aβ42 oligomers; type: cell-based; conditions: Aβ oligomer (20 μM) and AO (2 μM), 24 hours, compared to the control group
[4] = test system: mature iPS neurons; assay: Toxicity study with iPS neuronal cells; type: cell-based; conditions: 24 hours, Tuj-1 staining; for neuritic continuity of neurons treated with Aβ oligomers: Aβ Oligomer (20 μM)
Summary of the method: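 Neurons came from iPS cells differentiated from blood stem cells and were used as mature cultures 12 days after seeding. They were treated with Aβ oligomers (20 µM), with or without test compound. Neuronal morphology and neurite continuity were assessed by immunocytochemistry for Tuj-1, a neuronal class III β-tubulin marker.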

[5] = test system: hippocampal CA1 area from mouse brain slides; assay: Extracellular fEPSP recording in hippocampal CA1 of brain slices; conditions: 1 hour
Summary of the method: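 In hippocampal slices, the Schaffer collateral pathway was stimulated once every 15 s with 0.1 ms current pulses. Field potentials were recorded extracellularly in the CA1 stratum radiatum. fEPSP was measured as the negative deflection of the voltage trace from baseline. Maximal amplitude was summarised for four groups: control, Aβ (1 µM), test compound (0.1 µM), and Aβ plus test compound.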

FAM-Aβ42, sequence (P05067 672-713): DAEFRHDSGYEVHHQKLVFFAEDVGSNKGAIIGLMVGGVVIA

Which “degradation enhancement by Vc when incubated with AO” value ([1]; AO/Vc versus AO) does the source give for `O=C1O[C@H]([C@@H](O)CO)C(O)=C1O` [Vc, Vitamin C] here?
Its value is “no significant degradation enhancement”.

For `Oc1ccc(/C=C/c2cc(O)cc(O)c2)cc1` [resveratrol], which “enhancement of CP-induced degradation of FAM-Aβ42 by anti-oxidants” value (“enhancement … by anti-oxidants” below) [1] is on record?
The value was “neither of these anti-oxidants could enhance the degradation”.

With “FAM-Aβ42: a fluorescent dye conjugated Aβ [reference compound]” as the compound, how does the “fluorescence intensity of FAM-Aβ42 during incubation (aggregation-induced fluorescence quenching)” value [2] read?
The value was “gradually decreasing”.

Which “level of cell apoptosis” value [3] does the source give for ascorbate oxidase [AO] here?
The value was “significantly reduced”.

What about the “neuritic continuity of neurons treated with Aβ oligomers mixed with AO” value ([4]; Aβ Oligomer (20 μM) and AO (2 μM)) of the same compound?
Its value is “no apparent broken segments; also recorded: normal length neurites”.

What about the “change of fEPSP magnitude by AO alone” value ([5]; AO alone (0.1 µM)) of the same compound?
The value was “did not cause significant changes”.

And the “maximal fEPSP amplitude, Ab-AO group” value ([5]; slices incubated with 1 µM Ab and 0.1 µM AO, mean ± SE)?
Its value is 3.61± 0.49 mV.

What about the “AO-mediated cleavage of FAM-Aβ42 under N2” value ([1]; N2 gas bubbled into the incubation buffer before incubation) of the same compound?
The value was “considerably reduced”.

What about the “cleavage of FAM-Aβ42” value ([1]; after 4 hours of incubation with AO) of the same compound?
The value was “more than 50%”.

With `NC[C@H](O)c1ccc(O)c(O)c1` [norepinephrine] as the compound, how does the “enhancement … by anti-oxidants” value [1] read?
Its value is “neither of these anti-oxidants could enhance the degradation”.

Which “enhancement … by anti-oxidants” value [1] does the source give for `COc1cc(/C=C/C(=O)CC(=O)/C=C/c2ccc(O)c(OC)c2)ccc1O` [curcumin] here?
The value was “neither of these anti-oxidants could enhance the degradation”.

With `O=C(O)CN(CCN(CC(=O)O)CC(=O)O)CC(=O)O` [EDTA] as the compound, how does the “effect of EDTA on Cu/Vc-induced degradation of FAM-Aβ42” value ([1]; Cu(II)/EDTA/Vc (1:10:20), control experiment) read?
Its value is “inhibited the degradation”.

With `NCCc1ccc(O)c(O)c1` [dopamine] as the compound, how does the “enhancement … by anti-oxidants” value [1] read?
The value was “neither of these anti-oxidants could enhance the degradation”.

For vitamin E, which “enhancement … by anti-oxidants” value [1] is on record?
The value was “neither of these anti-oxidants could enhance the degradation”.

What does the source list for “Aβ oligomers: Aβ42 oligomers prepared from Aβ42 peptide in F12 media at 4°C for 24 hours [reference compound]”?
neuritic continuity of neurons treated with Aβ oligomers [4]: apparent broken neuritic segments; neuritic continuity of neurons treated with Aβ oligomers ([4]; listed as Aβ Oligomer): loss of neuritic continuity

Reference: PMC10350030 (bioRxiv, 2023)
